Assay [1] can be described thus: hit retest on RPL19A-GFP reporter strain – cell-based, S. cerevisiae, flow cytometry, cherry picks, mother/daughter gates, confirmation (AID 2270;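 active means GFP response below 50% of the DMSO control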). Conditions: 3 h, at 10 µM, stronger effect = lower value, 100 = same GFP as DMSO wells.
A short description of assay [2]: yeast TOR pathway reporter LAP4-GFP change – cell-based, cherry picks, flow cytometry, mother/daughter gates, confirmation (AID 2271;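 active means GFP response above 150% of the DMSO control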;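 further: ratio of sample to DMSO plate mean so 100% equals DMSO level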). Conditions: S. cerevisiae LAP4-GFP strain, 3 h, at 10 µM, stronger effect = higher value, 100 means same as DMSO control. In outline:
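Test system: GFP-fusion yeast strain / Amount: 0.2 OD600 cells / Buffer or medium: SC medium / Dosing: 10 µM single dose / Incubation: compound exposure 3 h at 30 °C, end-over-end rotation / Detection: HT flow cytometry, GFP fluorescence channel / Evaluation: median GFP fluorescence as percent of plate-mean DMSO wells / Control set: DMSO-only negative wells, rapamycin 400 ng/mL positive wells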
On the technique in general: In flow cytometry, cells or beads pass a laser one at a time.

Assay [3] in a line: TOR pathway reporter MEP2-GFP, retest of hits – S. cerevisiae, flow cytometry GFP, cherry picks, confirmation (AID 2272;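 active means GFP response above 150% of the DMSO control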;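 further: ratio of well signal to plate DMSO mean so 100% equals DMSO level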). Particulars: S. cerevisiae MEP2-GFP strain, 3 h, at 10 µM, stronger effect = higher value.
A short description of assay [4]: yeast AGP1-GFP fluorescence change, single-dose – cell-based, flow cytometry, S. cerevisiae, cherry picks, confirmation (AID 2273).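 Further: median GFP channel fluorescence over the whole cell population gate.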 Particulars: S. cerevisiae AGP1-GFP strain, 3 h, at 10 µM.
Assay [5] in a line: TOR pathway CIT2 reporter hit retest – S. cerevisiae, GFP fusion, cherry picks, mother/daughter gates, confirmation (AID 2274). Conditions: S. cerevisiae CIT2-GFP strain, flow cytometry, 3 h, at 10 µM, stronger effect = higher value.
The mark [6] stands for this setting: measured here: daughter cell gate.
Where [7] appears, read: measured here: mother cell gate.
Setting [8] is: measured here: daughter cell gate response.
Setting [9] is: measured here: mother cell gate response.

This passage reports GFP response vs DMSO, GFP response relative to DMSO and GFP response, % of DMSO results from PubChem BioAssay.

The structures appear in SMILES notation. Active and inactive are the calls of the source.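 How the source made its calls, unless noted: active means GFP response above 150% of the DMSO level; inconclusive means fewer than 70 events counted for a yeast strain; inactive means the rest.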

On to `O=C(N/N=C/c1c(Cl)cccc1Cl)c1cccc(F)c1`, for which the GFP response vs DMSO in assay [1] is 95.6% (inactive); in assay [1] (setting [6]), 95.3%; in assay [1] (setting [7]) it was 94%; in assay [3], 103% (inactive). Besides, the figures for the GFP response relative to DMSO in assay [2], in assay [2] (setting [8]) and in assay [2] (setting [9]) were 92.9% (inactive), 94.4% and 93.4%, respectively. For the same molecule, the GFP response, % of DMSO in assay [4] was 97.5% (inactive); in assay [5] it was 97.2% (inactive); in assay [5] (setting [6]), 99.3%; in assay [5] (setting [7]), 97.1%.

On to `C/C(=N\NC(=O)c1ccc(Br)cc1)c1ccccc1`, for which the GFP response vs DMSO in assay [1] was 98% (inactive); in assay [1] (setting [6]), 97.9%; in assay [1] (setting [7]) it was 98%; in assay [3], 102% (inactive). The GFP response relative to DMSO in assay [2] is 97.9% (inactive); in assay [2] (setting [8]), 99.2%; in assay [2] (setting [9]), 98.3%. In addition, the GFP response, % of DMSO in assay [4] is 94.3% (inactive); in assay [5], 99.7% (inactive); in assay [5] (setting [6]) it was 99.1%; in assay [5] (setting [7]), 98.5%.

On to `O=[N+]([O-])c1ccc(-c2cn3nc(-c4ccccc4)c(-c4ccccc4)nc3n2)cc1`, for which the GFP response vs DMSO in assay [1] is 102% (inactive); in assay [1] (setting [6]), 101%; in assay [1] (setting [7]), 96.2%; in assay [3], 227% (active). The GFP response relative to DMSO in assay [2] is 115% (inactive); in assay [2] (setting [8]), 115%; in assay [2] (setting [9]), 114%. In addition, the GFP response, % of DMSO was 106% (inactive) in assay [4], 109% (inactive) in assay [5], 106% in assay [5] (setting [6]) and 108% in assay [5] (setting [7]).

`COc1ccc(-c2cc(C(F)(F)F)nc(N3CCOCC3)n2)cc1OC`: the GFP response vs DMSO in assay [1] was 100% (inactive); in assay [1] (setting [6]), 100%; in assay [1] (setting [7]) it was 98.4%; in assay [3] it was 126% (inactive). The GFP response relative to DMSO in assay [2] is 101% (inactive); in assay [2] (setting [8]), 101%; in assay [2] (setting [9]), 102%. Besides, the GFP response, % of DMSO in assay [4] was 99.5% (inactive); in assay [5], 110% (inactive); in assay [5] (setting [6]), 114%; in assay [5] (setting [7]) it was 109%.

Consider `Cc1ccc(N2CC(C(=O)OCc3nnc(-c4ccccc4)o3)CC2=O)cc1` (centres undefined), for which the GFP response vs DMSO in assay [1] was 100% (inactive); in assay [1] (setting [6]) it was 102%; in assay [1] (setting [7]), 101%; in assay [3] it was 106% (inactive). In addition, the results for the GFP response relative to DMSO in assay [2], in assay [2] (setting [8]) and in assay [2] (setting [9]) were 102% (inactive), 104% and 101%, respectively. The GFP response, % of DMSO in assay [4] was 96.2% (inactive); in assay [5] it was 104% (inactive); in assay [5] (setting [6]), 104%; in assay [5] (setting [7]) it was 103%.

Consider `NC(=O)c1ccc(Oc2ccc(-c3nnco3)cc2)c([N+](=O)[O-])c1`, for which the GFP response vs DMSO in assay [1] is 98.4% (inactive); in assay [1] (setting [6]) it was 100%; in assay [1] (setting [7]) it was 99.1%; in assay [3], 100% (inactive). The GFP response relative to DMSO in assay [2] is 93.8% (inactive); in assay [2] (setting [8]), 95.6%; in assay [2] (setting [9]), 94.2%. For the same molecule, the GFP response, % of DMSO in assay [4] was 98.7% (inactive); in assay [5] it was 110% (inactive); in assay [5] (setting [6]), 105%; in assay [5] (setting [7]) it was 112%.

Consider `O=C(Nc1c2ccccc2nc2ccccc12)C(Cl)(Cl)Cl`, for which the GFP response vs DMSO is 91.7% (inactive) in assay [1], 77.9% in assay [1] (setting [6]), 83.4% in assay [1] (setting [7]) and 98.8% (inactive) in assay [3]. Further, the GFP response relative to DMSO in assay [2] was 88.7% (inactive); in assay [2] (setting [8]), 87.3%; in assay [2] (setting [9]), 94.1%. Besides, the GFP response, % of DMSO in assay [4] was 87.8% (inactive); in assay [5], 95.9% (inactive); in assay [5] (setting [6]) it was 77.8%; in assay [5] (setting [7]) it was 70.8%.

Consider `O=C1CCN(S(=O)(=O)c2ccccc2)C2CCCCC12` (centres undefined), for which the GFP response vs DMSO is 98% (inactive) in assay [1], 97.8% in assay [1] (setting [6]), 98.1% in assay [1] (setting [7]) and 106% (inactive) in assay [3]. The GFP response relative to DMSO in assay [2] is 102% (inactive); in assay [2] (setting [8]), 102%; in assay [2] (setting [9]), 100%. Moreover, the GFP response, % of DMSO is 100% (inactive) in assay [4], 108% (inactive) in assay [5], 104% in assay [5] (setting [6]) and 101% in assay [5] (setting [7]).

As to `O=C(Oc1oc(-c2ccco2)nc1C=Nc1ccccc1)c1ccco1`, the GFP response vs DMSO is 104% (inactive) in assay [1], 106% in assay [1] (setting [6]), 102% in assay [1] (setting [7]) and 107% (inactive) in assay [3]. For the same molecule, the values for the GFP response relative to DMSO in assay [2], in assay [2] (setting [8]) and in assay [2] (setting [9]) were 160% (active), 147% and 175%, respectively. Also, the GFP response, % of DMSO in assay [4] is 91.2% (inactive); in assay [5], 104% (inactive); in assay [5] (setting [6]) it was 108%; in assay [5] (setting [7]) it was 101%.
